Experimental data: ChEMBL document CHEMBL4396897, “Potent 5-Cyano-6-phenyl-pyrimidin-Based Derivatives Targeting DCN1-UBE2M Interaction” (J Med Chem, 2019)
Active and inactive are the calls of the source. The rule behind the calls is not given here.

Columns and labels:
[1] = test system: MCF7; assay: Antiproliferative activity against human MCF7 after 72 hrs by MTT assay; type: functional, cell-based; conditions: MCF7, 72 h
Summary of the method: (§1)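 MTT viability assay: cells seeded at 2~5×10^3 per well, exposed to serial dilutions of compound for 72h, then MTT (5 mg/mL in PBS) added for 4h at 37°C. Formazan dissolved in DMSO and read at 490nm. IC50 reported as mean ± SD of three independent experiments.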

[2] = test system: PC-9; assay: Effect on HO-1 accumulation in human PC9 cells transfected with DCN1 siRNA3 by densitometric method; type: functional, cell-based
Summary of the method: (§2)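 H1975 or PC9 cells seeded in 6-well plates for 16-24h, transfected with DCN1 siRNA#3 by lipofection, with or without compound, and collected three days later. Western blot for Cullin3, DCN1, NRF2, HO-1 and NQO1, with densitometry normalized to GAPDH. Three individual experiments, means ± SD.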

[3] = test system: PC-9; assay: Induction of apoptosis in human PC9 cells assessed as late apoptotic cells at 2.5 uM after 48 hrs by Annexin V-FITC/propidium iodide staining based flow cytometry (reference value: 1.57%); type: functional
[4] = test system: PC-3; assay: Antiproliferative activity against human PC3 after 72 hrs by MTT assay; type: functional, cell-based; conditions: PC-3, 72 h; summary of the method: as §1
[5] = test system: NCI-H1975; assay: Induction of apoptosis in human NCI-NCI-H1975 cells assessed as early apoptotic cells at 2.5 uM after 48 hrs by Annexin V-FITC/propidium iodide staining based flow cytometry (reference value: 2.47%); type: functional
[6] = test system: PC-9; assay: Effect on Cullin3 neddylation in human PC9 cells transfected with DCN1 siRNA3 by densitometric method; type: functional, cell-based; summary of the method: as §2

IC50 [1]: 2.2 µM
IC50 [4]: 1.62 µM
Compound: C#CCSc1nc(Sc2nccs2)c(C#N)c(-c2ccc(C)cc2)n1
Activity [2]: inactive
Activity [3]: 10.2%
Activity [5]: 9.47%
Activity [6]: inactive
